The list is not random: actives were taken first. Their share in the collection is about 2.4%.
NRP1-CendR mod: modulators of CendR peptide binding to human neuropilin-1 | O14786 | FAM-RPARPAR peptide binding to NRP-1, fluorescence polarization | inhibition, % at 25 µM | actives 0.85% (n = 360,000) | AID 602438;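 active = inhibition or corrected inhibition above about 18%, plus a signal ratio from 0.5 to 1.5, limit read from the data, passing the limit was not always enough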
MT1-MMP act inh: blocks activation of human MT1-MMP; HT1080 RFP-PRO-GFP cells, GFP/RFP ratio fluorescence, overnight; percent of plate control window, DMSO zero; GFP/RFP ratio change, % at 20 µM; actives 0.061% (n = 360,000); AID 651647;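 active = GFP/RFP ratio change of at least 30% with cell ATP level not reduced by more than half and red fluorescence within 50% of control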
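Assay system: HT1080 cells carrying an RFP-PRO-GFP reporter | Dosing: Single dose of 20 µM compound, 1% DMSO final | Incubation: Cells overnight before dosing, compound overnight, 37 °C, 5% CO2 | Evaluation: GFP/RFP fluorescence ratio | Control set: DMSO and RFP-L50D-GFP cell wells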
beta cell repl: MIN6 beta-cell proliferation induction | MIN6 cells proliferation, ATPlite luminescence, 48 h; cells starved in 0.2% serum; 100% = growth in 10% serum | proliferation, % at 10 µM | actives 0.29% (n = 330,000) | AID 2380;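 active = compounds whose signal lies at least 3.5 SD above the mean of all wells on their plate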;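 note: 0% = DMSO-treated cells in low-serum medium and 100% = 10% serum control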
SENP1 FRET inh: inhibitors of human SENP1 SUMO protease catalytic domain. Q9P0U3. recombinant SENP1 catalytic domain, CyPet-SUMO1-YPet FRET cleavage. inhibition, % at 10 µM. actives 0.21% (n = 360,000). AID 624204;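 active = inhibition at least 30% at 10 µM, raw YFP signal under a set limit, fluorescence ratio 0.5 to 1.5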;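 note: 0% = enzyme with DMSO and 100% = no enzyme wells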
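Test system: human SENP1 catalytic domain; medium: Tris pH 8 buffer plus EDTA, NaCl, BME, BSA, NP40, catalase; incubation: 50 min reaction at room temperature; technique: FRET, CFP and YFP emission; controls: no-enzyme low control and enzyme-plus-DMSO high control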
DAGLB inh: blocks human DAGLB lipase activity; HEK293T DAGLB membrane lysate, EnzChek fluorogenic substrate; actives 0.059% (n = 340,000); inhibition, % at 5.17 µM; in the data active = inhibition above about 34%;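 note: 0% = enzyme with vehicle and 100% = wells lacking enzyme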
Myeloid diff 2: compounds promoting myeloid differentiation | ER-HoxA9 myeloid progenitors, lysozyme-GFP differentiation, flow cytometry | calls only at 10 µM | actives 1% (n = 360,000) | AID 624256;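 active = normalized GFP-positive differentiation at or above the plate's own cutoff, the solvent-only control mean plus 3 SD; inconclusive = no clear call, values can overlap the other calls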;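 note: cells exposed to compound for four days before flow analysis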
The depositor's hits bear a star; i = inactive; ? = inconclusive; . = no result shown; + = active, no number; ! = a repeat was not active.

SMILES	NRP1-CendR mod	MT1-MMP act inh	beta cell repl	SENP1 FRET inh	DAGLB inh	Myeloid diff 2
CC(=O)N1CCc2cc(N=NC3=C(O)CC(C)(C)CC3=O)ccc21	-111.5	-0.7	0.7	67.3*	3.6	i
O=C(NCC1CCCO1)c1cccc2c1C(=O)c1ccc(N3CCC(Cc4ccccc4)CC3)cc1S2(=O)=O (stereo unspecified)	124.5	-184.4	-5.1	-23.0	-11.8	i
O=C(C1CCC(=O)N(C2CCCC2)C1)N1CCN(Cc2cccc(F)c2)CC1 (stereo unspecified)	-6.1	0.3	-3.2	-0.9	-6.3	+
CCOc1cc(/C=C2/SC(=S)N(Cc3ccccc3)C2=O)ccc1O	-151.9	-31.6	-4.5	-38.5	-1.7	+
O=C(N/N=C/c1ccc([N+](=O)[O-])o1)c1cc2c(ccc3ccccc32)o1	-14.5	-8.8	.	-16.4	-11.5	?
O=C(CNC(=O)[C@@H]1Cc2ccccc2CN1)NCc1ccco1	-6.9	-1.1	-2.9	-9.1	-1.3	+
COc1ccc(-c2cc(C(=O)N3CCN(c4ccccn4)CC3)c3ccccc3n2)cc1	-8.2	-9.5	.	-0.1	0.9	+
O=C(Cn1cccc1C(=O)c1ccccc1)NCc1cccnc1	2.9	2.2	-1.7	2.6	-0.9	i
N#Cc1c(N)n(CCNC(=O)c2ccccc2)c2nc3ccccc3nc12	0.7	-3.2	-3.5	-27.3	1.1	i
CCOC(=O)c1ccc(-c2c(-c3cc(OC)c(OC)c(OC)c3)noc2C)cc1F	25.2*	14.0	-8.0	0.1	-7.7	?
Cc1sc2nc(CN3CCCCC3)nc(Cl)c2c1C	8.5	7.3	0.0	-15.7	-1.4	+
CC(=O)Cc1cc(O)c2ccccc2c1OC(=O)c1ccc(Br)cc1	-10.7	-94.4	-6.5	0.1	-5.1	+
CC(=O)Nc1ccc(S(=O)(=O)NCCSCc2cccc(Cl)c2)cc1	-11.7	5.2	-1.6	0.0	1.1	+
COc1ccc(C2CC(c3ccc(Cl)cc3)=NN2C(C)=O)cc1 (stereo unspecified)	4.4	2.0	-1.3	-1.0	-4.9	i
CS(=O)(=O)N(CC(=O)Nc1ccc(Br)cc1F)C1CCCCC1	-3.9	0.2	-1.7	0.5	-15.8	i
COC(=O)C1=C(C(=O)OC)[C@@H]2N(C)c3ccc(OC)cc3[C@@]23C[C@@H](C(=O)OC)N(C(=O)CC(C)C)C3=N1	25.5*	-2.2	-5.0	-0.3	3.5	i
COc1ccc(-c2cc(N)n(S(=O)(=O)c3c(F)c(F)c(F)c(F)c3F)n2)cc1OC	25.5*	3.9	-5.4	5.4	10.7	?
COC(=O)c1ccc(NC(=O)C(=O)N2CCN(C(=S)Nc3ccc(OC)cc3)CC2)cc1	-5.1	6.2	-3.1	4.6	-0.9	i
COc1ccc(N2CCN(C(=O)C(=O)c3cn(CC(=O)N4CCCCCC4)c4ccccc34)CC2)cc1	-0.7	-2.1	-6.5	-2.4	0.5	+
Cn1c(=O)c(NCCc2ccccc2)c2c3c(cccc31)C(=O)c1ccccc1-2	128.1	-66.8	-5.7	-23.7	i	+
Cc1ccccc1S(=O)(=O)N1C[C@@H]2C(C(=O)C[C@@H]3C(=O)N(C)C(=O)[C@@H]32)[C@@H]1c1ccc(Cl)cc1 (stereo partly specified)	-3.6	1.1	.	8.8	.	i
Cc1cc(NN)nc2ccc(Cl)cc12	-0.9	2.9	1.3	-6.0	1.9	i
CCN1/C(=C/c2cccc[n+]2C)Sc2ccc(OC)cc21	-1.9	-80.9	-4.9	2.5	-0.4	?
CC(C)c1ccc(NC(=O)c2ccc(NS(C)(=O)=O)cc2)cc1	7.0	2.0	-3.1	2.0	-0.3	+
CCn1nnnc1SCC(=O)N1CCc2ccccc21	-5.1	4.1	-0.1	-1.3	2.5	i
SMILES	NRP1-CendR mod	MT1-MMP act inh	beta cell repl	SENP1 FRET inh	DAGLB inh	Myeloid diff 2
Fc1ccc(-c2cc(C(F)(F)F)nc(NCc3cccs3)n2)cc1	30.3*	4.6	-2.2	2.4	-11.8	i
COc1cc(/C=N/NC(=O)c2cc(C3CC3)[nH]n2)ccc1O	-1.9	2.2	-1.5	0.0	-1.0	i
Cc1cc(=O)oc2cc(NS(=O)(=O)c3ccc(F)cc3)ccc12	36.6*	-1.6	-3.6	-186.1	-0.3	i
COc1ccccc1NC(=O)C/C(C)=N/NC(=O)c1ccccn1	9.1	.	4.6	-0.1	-2.8	i
Cc1ccccc1-n1ccnc1SCC(=O)O	15.6	-6.2	-1.6	-1.1	-3.4	i
CCCc1nnc(NC(=O)c2cc3ccccc3o2)s1	-13.4	2.2	0.0	-66.8	1.2	+
Cc1ccc(S(=O)(=O)N2[C@@H](CO)CO[C@H]2CC(=O)c2cccc3ccccc23)cc1	7.3	-0.5	.	0.9	.	i
O=C(O)c1ccc(NC2=C/C(=N/S(=O)(=O)c3cccs3)c3ccccc3C2=O)cc1	41.7*	5.2	.	0.3	4.7	i
O=C(NNC(=O)[C@@H]1CCCC[C@@H]1C(=O)O)Nc1ccccc1	-4.6	2.1	2.8	3.0	-4.1	i
CCCCOc1ccc2c(c1)/C(=C(\C(Cl)=C(Cl)Cl)[N+](=O)[O-])N2	-43.9	-18.7	-2.2	3.3	-0.5	+
CCOC(=O)c1ccc2c(c1)[n+](CC)c(C)n2-c1ccccc1	4.8	-1.7	1.9	2.1	-3.1	i
COc1ccc(/C=N\NC(=O)c2ccccc2F)cc1COc1ccc(F)cc1F	5.5	8.8	-5.8	2.4	-4.2	?
C[C@H]1CN([C@@H](C)CO)C(=O)CCCn2cc(nn2)CO[C@@H]1CN(C)C(=O)NC1CCCCC1	6.9	7.1	.	-1.0	.	i
Cc1ccc2cc(CN(c3ccccc3C)S(=O)(=O)c3ccccc3)c(=O)[nH]c2c1	24.6*	-3.0	-2.9	-2.8	-1.1	?
CN1CCCN(S(=O)(=O)c2ccccc2)c2nc3ccccc3nc21	-32.9	-8.7	4.6	-43.3	-3.8	+
Cc1ccc(C(=O)N/C(=C\c2sccc2C)C(=O)NCc2ccco2)cc1	39.3*	.	-3.0	-1.4	0.6	i
CCN1/C(=C/c2cc[n+](C)cc2)C=Cc2cc(C)ccc21	-52.6	-10.1	.	-1.9	2.4	+
CCN(C1CCCCC1)S(=O)(=O)c1cc2c3c(c1)CCN3C(=O)CC2	3.2	1.9	2.2	0.0	0.5	i
Cc1cc(Oc2ccc(=O)n(C)n2)nc(SCc2ccccc2)n1	4.1	1.7	-0.3	1.6	-2.2	i
CCOC(=O)N1CCN(C(=O)c2cc3n(n2)C(C(F)(F)F)CC(c2ccc4c(c2)OCO4)N3)CC1 (stereo unspecified)	21.8*	-4.1	1.9	4.5	0.5	i
